# Results from PMC2939729 (Cancer cell, 2010).
# Columns and labels:
# TNK1 = biological target: T1, TNK1 (Homo sapiens, UniProt Q13470); assay: Inhibitory effect on TNK1 in vitro and in vivo
# T1 sequence (Q13470 1-666): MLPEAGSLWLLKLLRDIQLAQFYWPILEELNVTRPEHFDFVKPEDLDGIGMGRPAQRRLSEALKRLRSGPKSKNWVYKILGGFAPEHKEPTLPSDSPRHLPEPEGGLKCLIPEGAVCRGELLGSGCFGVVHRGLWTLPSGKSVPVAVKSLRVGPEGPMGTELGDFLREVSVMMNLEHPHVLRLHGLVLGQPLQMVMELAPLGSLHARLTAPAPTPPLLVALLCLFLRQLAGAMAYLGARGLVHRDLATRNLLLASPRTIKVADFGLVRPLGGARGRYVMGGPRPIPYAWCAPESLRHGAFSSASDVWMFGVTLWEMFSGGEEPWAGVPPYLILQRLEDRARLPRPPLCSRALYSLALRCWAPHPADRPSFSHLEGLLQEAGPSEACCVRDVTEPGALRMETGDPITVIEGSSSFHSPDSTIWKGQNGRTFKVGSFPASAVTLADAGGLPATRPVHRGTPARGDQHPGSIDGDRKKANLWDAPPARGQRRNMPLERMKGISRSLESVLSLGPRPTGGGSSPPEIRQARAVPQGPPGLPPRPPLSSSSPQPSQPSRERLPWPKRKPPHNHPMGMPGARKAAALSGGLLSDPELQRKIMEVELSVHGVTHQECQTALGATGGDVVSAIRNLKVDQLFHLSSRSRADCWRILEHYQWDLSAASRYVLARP
# [1] = Tolerability experiments in mice, 14 days
# [2] = tested on: basic fibroblast growth factor (bFGF) induced angiogenesis; assay: bFGF-induced angiogenesis in Matrigel plugs; assay type: in vivo; conditions: mice, Matrigel with 400 ng/mL bFGF, treated for 6 days
# Method in brief: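 Mice were implanted with Matrigel containing 400 ng/mL bFGF and treated with test compound or vehicle for 6 days, starting the next day. Plugs were harvested, sectioned and stained with Masson's trichrome (6 mice, 9 slices), and plug hemoglobin content was measured. Student's t test was used.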
# [3] = tested on: xenografted human (HeLa) or syngeneic mouse (LL/2) tumors; assay: In vivo tumorigenesis experiments; set-up: species or system mice
# Method in brief: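 Tumour cells in DMEM were injected s.c. into the right flank of 6-week-old mice: HeLa at 5 × 10^5 into Nod/Scid mice, or LL/2 at 1 × 10^6 into C57Bl/6 mice. Groups of 6 received 50 mg/kg i.p. twice daily, starting day 1, 7 or 14 (HeLa, to day 28) or day 1, 7 or 10 (LL/2, to day 17). Controls received carrier solution. Tumours were measured by caliper every 2–3 days, volume = L × W² × 0.52. BrdU was detected in tumour sections with anti-BrdU antibody, DAPI counterstain (6 mice, 9 slices). Student's t test was used.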
# MEK5 = biological target: T2, MEK5 (Homo sapiens, UniProt Q13163); assay: KiNativ profiling in HeLa cell lysates; assay type: binding; conditions: at up to 50 μM
# T2 sequence (Q13163 1-448): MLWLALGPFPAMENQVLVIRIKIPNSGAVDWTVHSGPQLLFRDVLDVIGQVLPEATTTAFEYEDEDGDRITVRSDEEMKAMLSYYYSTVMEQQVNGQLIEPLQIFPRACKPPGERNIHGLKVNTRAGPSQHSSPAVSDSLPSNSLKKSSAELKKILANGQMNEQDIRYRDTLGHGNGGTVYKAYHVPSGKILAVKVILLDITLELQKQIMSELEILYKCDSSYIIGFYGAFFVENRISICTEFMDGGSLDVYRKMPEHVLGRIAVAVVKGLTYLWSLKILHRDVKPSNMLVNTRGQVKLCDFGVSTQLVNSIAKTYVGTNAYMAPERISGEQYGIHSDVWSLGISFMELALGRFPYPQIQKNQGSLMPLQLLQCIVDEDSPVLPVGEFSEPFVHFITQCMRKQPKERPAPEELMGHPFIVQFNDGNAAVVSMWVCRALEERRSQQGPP
# Method in brief: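 HeLa lysates (5 mg/mL total protein) were preincubated 15 min with test compound at 50, 10, 2, 0.8 or 0 μM. ATP or ADP acylphosphate probe was then added (5 μM final) for 10 min, and the reaction was stopped with urea and processed for MS. Each kinase signal came from up to four fragment ions of its peptide-probe conjugate. % inhibition was taken against untreated lysate, with duplicate reactions.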
# BMK1 = BMK1 (Homo sapiens, UniProt Q13164); assay: EGF-induced BMK1 activation in HeLa cells; assay type: cell-based; conditions: 1 μM compound for one hour, EGF 17 min
# p21 expression = p21 expression in MEF cells, western blot; assay type: cell-based; conditions: 5 μM, 16 hours
# Method in brief: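 Pml+/+ and Pml−/− MEFs were treated with or without test compound (5 μM) for 16 hr. Lysates were western-blotted with anti-p21 antibody. p21 was quantified by densitometry, normalised to GAPDH, and expressed relative to untreated Pml+/+ cells (set to 1). n = 5; Student's t test.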
# cancer cell lines = assay: Proliferation of a wide variety of cancer cell lines; assay type: cell-based
# Chain of BMK1 (Q13164 whole entry): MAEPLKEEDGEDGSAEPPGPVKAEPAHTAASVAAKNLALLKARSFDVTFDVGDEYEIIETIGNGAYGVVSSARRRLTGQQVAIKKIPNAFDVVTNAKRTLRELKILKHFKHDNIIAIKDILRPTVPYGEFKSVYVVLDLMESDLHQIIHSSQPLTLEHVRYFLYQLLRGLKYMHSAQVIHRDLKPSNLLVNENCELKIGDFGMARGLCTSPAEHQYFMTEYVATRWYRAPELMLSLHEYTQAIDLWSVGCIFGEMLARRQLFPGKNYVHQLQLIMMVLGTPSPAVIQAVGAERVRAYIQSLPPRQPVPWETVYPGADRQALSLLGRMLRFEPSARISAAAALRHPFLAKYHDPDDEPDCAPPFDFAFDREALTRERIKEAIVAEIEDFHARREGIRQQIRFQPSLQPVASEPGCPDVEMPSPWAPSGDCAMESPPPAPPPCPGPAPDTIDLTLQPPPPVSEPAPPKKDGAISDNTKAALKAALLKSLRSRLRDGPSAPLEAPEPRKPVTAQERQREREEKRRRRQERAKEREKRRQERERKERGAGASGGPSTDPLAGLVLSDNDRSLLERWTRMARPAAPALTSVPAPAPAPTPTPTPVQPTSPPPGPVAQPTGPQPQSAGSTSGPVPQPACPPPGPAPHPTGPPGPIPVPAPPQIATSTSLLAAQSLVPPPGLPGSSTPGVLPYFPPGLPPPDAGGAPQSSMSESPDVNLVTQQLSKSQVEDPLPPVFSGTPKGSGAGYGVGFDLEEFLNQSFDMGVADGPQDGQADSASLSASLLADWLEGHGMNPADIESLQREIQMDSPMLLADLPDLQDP
smiles,measurement,setting,value
CCOc1cc(N2CCC(O)CC2)ccc1Nc1ncc2c(n1)N(C)c1ccccc1C(=O)N2C [XMD8-92],inhibitory effect on TNK1,TNK1,no significant inhibitory effect
same,vasculature instability,[1]; XMD8-92-treated mice,No vasculature instability
same,plasma concentrations of drug,"[1]; mice, IP dosing of 50 mg/kg, maintained throughout the 14 days",approximately 10 μM
same,bFGF induced angiogenesis in Matrigel plugs,[2],significantly inhibits
same,incorporation of BrdU during tumor cell division,"[3]; HeLa or LL/2 tumor sections, immuno-staining",effectively inhibited
same,inhibition of tumor growth,"[3]; mice, 50 mg/kg twice a day intraperitoneally",95%
same,side effects to the animals,"[3]; tumor-bearing mice, 50 mg/kg twice a day intraperitoneally",without obvious side effects
same,inhibition of MEK5,MEK5,not significantly inhibited
same,Growth factor-induced activation of cellular BMK1,BMK1,effectively blocked
same,p21 expression,p21 expression; Pml+/+ MEF cells,significantly induced
same,induction of p21 in PML null cells,p21 expression; Pml-/- MEF cells,substantially reduced
same,effect on proliferation,cancer cell lines,inhibitory effect
